Results from PubChem BioAssay AID504348 (Broad Institute, 2011).
Inconclusive results are not listed. Values without a mark were called inactive.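 Rule for the calls: active = dose curve reaching 10% of the positive control caspase signal at or below the top valid dose; inconclusive = no clear call, values can overlap the other calls; inactive = reverse-direction response, or no crossing within range.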

Assay: caspase activation in Mcl1-dependent HMC 1-8 cells, dose response, counter-screen for A1 inhibitor project, cell-based, luminescence, dry powder, set 3 (AID 504348)
Settings: caspase-Glo luminescence, 4 h; series mostly up to 35 µM; caspase activation: at the top concentration
In short: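 Medium: RPMI-1640 plus 10% FBS; test system: HMC 1-8 human cancer cells, low A1, Mcl1-dependent; quantity: 2500 cells/well; read-out: caspase activation; incubation: 4 h compound exposure, 37 °C, plus 1 h room-temperature detection; detection: CaspaseGlo luminescence; doses: pinned compound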

| Compound | caspase activation |
| --- | --- |
| Cn1c(=O)c(Sc2ccccn2)c(Sc2ccccn2)c2ccccc21 | 5.11% |
| Cc1ccc(Sc2c([N+](=O)[O-])c(=O)n(Cc3ccccc3)c3ccccc23)cc1 | 10.5% |
| C/C(=N\Nc1nc(N2CCCCC2)nc(N2CCCCC2)n1)c1ccc(F)cc1 | 5.7% |
| COc1ccc(N2CCN(c3nc(NCCc4ccc(OC)c(OC)c4)nc(N4CCOCC4)n3)CC2)cc1 | -0.364% |
| O=c1[nH]c2ccccc2c(Cl)c1[N+](=O)[O-] | 13.4% |
| O=C(COc1ccc(Cl)cc1Cl)NNc1nc(N2CCOCC2)nc(N2CCOCC2)n1 | -3.76% |
| COc1nc2ccccc2c(Sc2ccc(C)cc2)c1[N+](=O)[O-] | -4.59% |
| COc1ccc(CCNc2nc(N3CCCC3)nc(N3CCCC3)n2)cc1OC | 1.28% |
| COc1ccc(CCNc2nc(N3CCOCC3)nc(N3CCOCC3)n2)cc1OC | 2.47% |
| CCn1c(=O)c([N+](=O)[O-])c(Sc2ccc(C)cc2)c2ccccc21 | 1.28% |
| COCCn1c(=O)c([N+](=O)[O-])c(Sc2ccc(C)cc2)c2ccccc21 | 13.3% |
